Results from ChEMBL document CHEMBL4680220, “Synthesis and biological evaluation of acridine-based histone deacetylase inhibitors as multitarget agents against Alzheimer's disease” (Eur J Med Chem, 2020).

Key:
[1] = biological target: Class 1 histone deacetylase (Homo sapiens, UniProt Q13547+O15379+Q92769+Q9BY41); test: Inhibition of class 1 HDAC in human HeLa cell nuclear extract using Boc-Lys(Ac)-AMC as substrate preincubated for 5 mins followed by substrate addition and measured after 30 mins by fluorescence assay; assay type: cell-based
Histone deacetylase 5 = Histone deacetylase 5 (Homo sapiens, UniProt Q9UQL6); test: Inhibition of recombinant human C-terminal His-tagged HDAC5 (656 to 1122 residues) expressed in baculovirus infected Sf9 insect cells using fluorogenic HDAC 2A substrate preincubated for 5 mins followed by substrate addition and measured after 30 mins by fluorescence assay
[2] = biological target: Amyloid-beta precursor protein (Homo sapiens, UniProt P05067); test: Disaggregation of self-induced amyloid beta (1 to 42) (unknown origin) preformed fibrils at 10 uM measured after 24 hrs by thioflavin-T fluorescence assay relative to control
Procedure, shortened: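 Aβ1-42 (10 µM) with 10 µM ThT and 1 mM EDTA in 50 mM phosphate buffer (150 mM NaCl, pH 7.4) pre-aggregated 24 h at 37 °C, 700 rpm; fluorescence read (ex 440/em 486 nm). Compound then added and incubated a further 24 h at 37 °C before re-reading. Disaggregation = (first − second reading)/first reading. Triplicate.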

[3] = biological target: T1, Protein deacetylase HDAC6 (Homo sapiens, UniProt Q9UBN7); test: Inhibition of HDAC6 in […] cells assessed as increase in alpha-tubulin acetylation measured after 24 hrs by Western blot analysis; assay type: cell-based, Mus musculus
T1 sequence (Q9UBN7 whole entry): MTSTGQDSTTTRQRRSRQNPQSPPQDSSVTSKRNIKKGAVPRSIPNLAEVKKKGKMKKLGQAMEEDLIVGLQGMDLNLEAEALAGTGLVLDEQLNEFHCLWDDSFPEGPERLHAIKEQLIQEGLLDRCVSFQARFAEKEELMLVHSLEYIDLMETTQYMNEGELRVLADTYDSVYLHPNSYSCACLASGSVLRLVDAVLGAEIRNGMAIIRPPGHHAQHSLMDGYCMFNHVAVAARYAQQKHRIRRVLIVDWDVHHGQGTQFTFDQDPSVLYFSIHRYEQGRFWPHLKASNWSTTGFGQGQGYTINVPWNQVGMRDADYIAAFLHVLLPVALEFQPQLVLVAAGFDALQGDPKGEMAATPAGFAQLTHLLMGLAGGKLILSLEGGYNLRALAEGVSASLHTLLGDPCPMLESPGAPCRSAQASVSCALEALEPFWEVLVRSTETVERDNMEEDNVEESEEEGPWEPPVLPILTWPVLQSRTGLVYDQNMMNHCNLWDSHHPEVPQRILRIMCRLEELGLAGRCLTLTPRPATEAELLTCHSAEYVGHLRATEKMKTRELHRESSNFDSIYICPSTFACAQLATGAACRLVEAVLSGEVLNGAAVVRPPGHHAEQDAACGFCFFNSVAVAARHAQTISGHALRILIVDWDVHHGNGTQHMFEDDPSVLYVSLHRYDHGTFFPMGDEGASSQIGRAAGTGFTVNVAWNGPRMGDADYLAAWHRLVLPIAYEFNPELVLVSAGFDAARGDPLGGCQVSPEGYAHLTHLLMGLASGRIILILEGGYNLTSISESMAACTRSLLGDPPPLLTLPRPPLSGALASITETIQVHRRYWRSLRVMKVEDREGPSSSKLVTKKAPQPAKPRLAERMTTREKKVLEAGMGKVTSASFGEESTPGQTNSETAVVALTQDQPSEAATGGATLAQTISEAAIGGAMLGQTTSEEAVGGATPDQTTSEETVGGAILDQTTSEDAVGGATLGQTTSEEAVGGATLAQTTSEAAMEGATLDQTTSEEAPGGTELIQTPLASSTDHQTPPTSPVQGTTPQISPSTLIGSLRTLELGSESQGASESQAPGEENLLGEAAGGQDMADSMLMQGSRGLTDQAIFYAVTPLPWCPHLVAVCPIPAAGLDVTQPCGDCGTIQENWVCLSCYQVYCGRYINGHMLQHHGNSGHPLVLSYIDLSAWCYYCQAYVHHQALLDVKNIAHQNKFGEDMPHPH

Hippocampal neurone = test: Induction of neurite outgrowth in Sprague-Dawley rat primary hippocampal neurons assessed as increase in number of axonal and dendritic neurite incubated for 3 days by DAPI staining based immunofluorescence microscopic analysis; assay type: functional; conditions: time 3.0 day
Procedure, shortened: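 Primary hippocampal neurons from embryonic Sprague-Dawley rats, plated on poly-D-lysine and kept in B27-neurobasal medium. Treated with DMSO or compound from DIV3 for three days, fixed at DIV6 in 4% paraformaldehyde. Axons stained with anti-tau, dendrites with anti-MAP2, nuclei with DAPI; fluorescence microscopy. At least 20 neurons traced for number and length of primary, secondary and tertiary neurites.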

MDR1 = test: Apparent permeability of compound in MDCK-MDR1 cells at 5 uM measured after 2 hrs by LC-MS/MS analysis; assay type: ADME, cell-based, Canis lupus familiaris; conditions: dog
Procedure, shortened: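 MDR1-MDCK monolayers grown to confluence on collagen-coated microporous membranes. Test article dosed at 5 µM apical (A-to-B) or basolateral (B-to-A) in HBSS with 10 mM HEPES, 15 mM glucose, pH 7.4; receiver buffer has 1% BSA. 37 °C, 5% CO2; donor and receiver sampled at 120 min, quantified by LC-MS/MS (ESI). Duplicate determinations; lucifer yellow flux checks monolayer integrity. Efflux ratio = Papp(B-A)/Papp(A-B).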

Amyloid-beta precursor protein, sequence (P05067 whole entry): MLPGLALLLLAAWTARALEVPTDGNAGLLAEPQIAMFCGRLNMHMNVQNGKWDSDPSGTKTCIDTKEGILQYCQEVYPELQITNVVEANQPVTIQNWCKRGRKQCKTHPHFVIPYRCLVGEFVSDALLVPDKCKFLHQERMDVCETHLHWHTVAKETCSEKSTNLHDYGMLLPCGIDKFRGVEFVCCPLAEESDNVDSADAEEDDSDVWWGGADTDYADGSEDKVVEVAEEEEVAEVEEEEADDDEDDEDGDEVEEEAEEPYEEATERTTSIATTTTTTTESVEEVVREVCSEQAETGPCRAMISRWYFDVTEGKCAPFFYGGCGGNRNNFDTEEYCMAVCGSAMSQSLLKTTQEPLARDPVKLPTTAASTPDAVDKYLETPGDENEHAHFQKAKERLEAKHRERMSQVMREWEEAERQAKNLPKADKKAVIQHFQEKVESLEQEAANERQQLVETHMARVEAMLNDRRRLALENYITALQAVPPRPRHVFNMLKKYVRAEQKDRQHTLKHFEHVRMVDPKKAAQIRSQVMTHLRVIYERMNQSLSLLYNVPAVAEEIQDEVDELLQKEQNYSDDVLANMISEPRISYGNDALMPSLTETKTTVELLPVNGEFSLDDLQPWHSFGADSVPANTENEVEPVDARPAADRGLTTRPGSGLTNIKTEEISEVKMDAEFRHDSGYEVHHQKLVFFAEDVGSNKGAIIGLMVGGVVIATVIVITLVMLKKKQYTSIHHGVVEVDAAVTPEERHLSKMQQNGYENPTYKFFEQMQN
Histone deacetylase 5, sequence (Q9UQL6 whole entry, the tested form may be a part): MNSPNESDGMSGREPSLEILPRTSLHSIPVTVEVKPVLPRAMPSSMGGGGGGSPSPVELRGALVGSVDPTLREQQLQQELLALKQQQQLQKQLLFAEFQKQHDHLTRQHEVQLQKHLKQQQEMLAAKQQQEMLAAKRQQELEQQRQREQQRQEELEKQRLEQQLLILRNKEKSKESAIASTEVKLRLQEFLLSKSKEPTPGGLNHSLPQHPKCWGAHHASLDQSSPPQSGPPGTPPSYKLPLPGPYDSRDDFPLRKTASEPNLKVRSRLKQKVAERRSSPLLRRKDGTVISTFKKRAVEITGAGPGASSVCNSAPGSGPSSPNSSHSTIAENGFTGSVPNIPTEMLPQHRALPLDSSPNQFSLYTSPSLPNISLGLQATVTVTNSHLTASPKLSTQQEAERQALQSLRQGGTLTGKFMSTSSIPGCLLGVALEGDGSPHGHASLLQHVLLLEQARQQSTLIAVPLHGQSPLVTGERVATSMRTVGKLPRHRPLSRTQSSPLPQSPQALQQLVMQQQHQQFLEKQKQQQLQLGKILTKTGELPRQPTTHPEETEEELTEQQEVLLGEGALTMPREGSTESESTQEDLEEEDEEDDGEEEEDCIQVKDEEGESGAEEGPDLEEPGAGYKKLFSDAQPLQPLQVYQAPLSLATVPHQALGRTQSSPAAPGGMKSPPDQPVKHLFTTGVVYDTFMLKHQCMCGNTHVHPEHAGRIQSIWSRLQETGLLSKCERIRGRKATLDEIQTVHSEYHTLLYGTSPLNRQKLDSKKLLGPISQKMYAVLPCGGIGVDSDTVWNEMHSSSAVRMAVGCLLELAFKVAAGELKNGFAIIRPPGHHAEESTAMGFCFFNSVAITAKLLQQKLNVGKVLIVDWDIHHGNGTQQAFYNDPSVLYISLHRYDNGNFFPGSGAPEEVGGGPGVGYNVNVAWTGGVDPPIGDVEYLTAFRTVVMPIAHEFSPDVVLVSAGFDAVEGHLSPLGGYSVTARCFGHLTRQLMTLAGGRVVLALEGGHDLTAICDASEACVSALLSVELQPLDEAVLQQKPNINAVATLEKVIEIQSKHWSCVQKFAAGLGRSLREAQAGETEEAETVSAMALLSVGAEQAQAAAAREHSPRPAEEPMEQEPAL

Structure (SMILES)	IC50 [1]	IC50 (Histone deacetylase 5)	inhibition [2]	EC50 [3]	Activity (Hippocampal neurone)	Papp at 2 h, 5 µM (MDR1)
O=C(NO)c1ccc(Nc2c3ccccc3nc3ccccc23)cc1	0.55 µM	0.85 µM	41%	8 µM	Dose-dependent effect	2.72 ×10⁻⁶ cm/s
O=C(NO)c1ccc(Nc2c3ccccc3nc3ccc(Br)cc23)cc1	0.16 µM	7.19 µM	70%	8 µM	Dose-dependent effect	4.57 ×10⁻⁶ cm/s
